Published values pooled from the literature.
Each line is one published result; the experiments were not run side by side.
Effect on: metabolic stability
Host: human

`CCOc1ccc2ccc(=O)oc2c1` gave a hepatocyte CLint of 60.6 µL/min/10⁶ cells (hepatocytes; 1 µM).
The microsomal CLint of `CC[N+]1(C)CCN(c2ccc(C(=O)Nc3cccc(C)n3)cc2)CC1` is reported as under 3 µL/min/mg (liver microsomes).
`CCn1ccc2c([C@](O)(c3cnc(C(F)(F)F)c(Cl)c3)C3CC3)n(C)nc2c1=O` has a microsomal CLint of under 3 µL/min/mg (liver microsomes; 0.5 µM, pH 7.4).
`CC1(CN)CCN(c2cnc3c(Sc4ccncc4Cl)n[nH]c3n2)CC1` gave a scaled CLint of 34 mL/min/kg (liver microsomes).
The scaled CLint of `CC(C)C[C@H](NC(=O)[C@@H]1COCCCCCC(=O)N2CC(F)(F)C[C@H]2C(=O)N1)C(=O)[C@@]1(C)CO1` is reported as 57.6 mL/min/kg (liver microsomes; 2 µM, 1 h).
With `CC[C@@](O)(c1cnc(C(F)(F)F)c(Cl)c1)c1c2ccn(C3CC3)c(=O)c2nn1C` the hepatocyte CLint was 1.6 µL/min/10⁶ cells (hepatocytes; 0.5 µM, pH 7.4).
With `CCC(CC)COC(=O)[C@H](C)N[P@](=O)(OC[C@@H]1C[C@@H](O)[C@H](n2cnc3c(N)ncnc32)O1)Oc1ccccc1` the microsomal CLint was 2120 µL/min/mg (liver microsomes; 1 µM).
The scaled CLint of `CC(C)C[C@H](NC(=O)[C@H](CCc1ccccc1)NC(=O)CN1CCOCC1)C(=O)N[C@@H](Cc1ccccc1)C(=O)N[C@@H](CC(C)C)C(=O)[C@@]1(C)CO1` is reported as 931 mL/min/kg (liver microsomes; 2 µM, 1 h).
`Cc1ccc(Cn2cc(C(=O)NN)c(=O)c3cc(Oc4ccccc4)ccc32)cc1` has a microsomal CLint of under 11.6 µL/min/mg (liver microsomes; 1 µM).
`Cn1nc2c(=O)n(C3CC3)nc(C3CC3)c2c1Cc1ccc(C(F)(F)F)c(F)c1` has a microsomal CLint of 4.6 µL/min/mg (liver microsomes; 0.5 µM, pH 7.4).
For `Nc1ncnc2c1ncn2[C@@H]1O[C@H](CO)C[C@H]1O`, the microsomal CLint was 142 µL/min/mg (liver microsomes; 1 µM).
With `Cn1nc2c(=O)n(C3CC3)ccc2c1[C@](O)(c1cnc(C(F)(F)F)c(Cl)c1)C(F)(F)F` the hepatocyte CLint was 0.5 µL/min/10⁶ cells (hepatocytes; 0.5 µM, pH 7.4).
The scaled CLint of `CC(C)C[C@H](NC(=O)[C@@H]1COCCCCCC(=O)N2CC[C@H]2C(=O)N1)C(=O)[C@@]1(C)CO1` is reported as 29 mL/min/kg (liver microsomes; 2 µM, 1 h).
For `O=C1CC[C@H](N2Cc3cc(N4CCN(CC5CCN(c6ccc([C@@H]7c8ccc(O)cc8CC[C@@H]7c7ccccc7)cc6)CC5)CC4)ccc3C2=O)C(=O)N1`, the hepatocyte CLint was 13 µL/min/10⁶ cells (hepatocytes; 1 µM).
`C[C@]1(C(=O)[C@H](Cc2ccccc2)NC(=O)[C@@H]2Cc3ccc(cc3)OCCCCCCCC(=O)N3CCC[C@H]3C(=O)N2)CO1` gave a scaled CLint of 927 mL/min/kg (liver microsomes; 2 µM, 1 h).
`CCn1cnc2c([C@@](O)(CC)c3ccc(C(F)(F)F)nc3)n(C)nc2c1=O` has a microsomal CLint of under 3 µL/min/mg (liver microsomes; 0.5 µM, pH 7.4).
`CCN(CCN)c1ccc(Nc2cc(NC3CC3)n3ncc(C#N)c3n2)cc1-n1cnnc1` gave a scaled CLint of under 6.9 mL/min/kg (hepatocytes; 1 µM, serum-free).
With `CCn1cc(C)c2c(C(O)c3ccc(Cl)c(F)c3)n(C)nc2c1=O` (stereo not shown) the microsomal CLint was 23 µL/min/mg (liver microsomes; 0.5 µM, pH 7.4).
With `COc1ccc([C@@H]2Sc3ccccc3N(CCN(C)C)C(=O)[C@@H]2OC(C)=O)cc1` the microsomal CLint was 26 µL/min/mg (liver microsomes).
